Experimental data published in PMC9393086 (Thrombosis and Haemostasis, 2022).
Values belong to the compound of their own block, whether it stands above or below them.

Columns and labels:
washed human platelets = test: Light transmission platelet aggregation; format: cell-based; conditions: for effect on platelet aggregation induced by 10 µM katacine: pretreatment 5 min, PRT-060318 1 µM, PP2 20 µM
Summary of the method: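 Platelets came from citrated blood of healthy donors free of antiplatelet drugs for 14 days. They were washed from PRP with 0.2 µg/mL prostacyclin, resuspended in modified Tyrode's buffer pH 7.3 and rested 30 min at RT. Platelets (2 × 10^8/mL) were stirred at 1,200 rpm at 37°C and stimulated with test compound (1–30 µM). Pretreatment was 5 min at 37°C with PP2 20 µM, PRT-060318 1 µM, AYP1 10 µg/mL or 0.1% DMSO. Read-out was light transmission; three independent experiments, mean + SD.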

[1] = molecular target: podoplanin–CLEC-2 interaction (Homo sapiens, UniProt Q9P126); test: ALPHA screen podoplanin–CLEC-2 interaction assay; format: binding
podoplanin–CLEC-2 interaction, sequence (Q9P126 55-229): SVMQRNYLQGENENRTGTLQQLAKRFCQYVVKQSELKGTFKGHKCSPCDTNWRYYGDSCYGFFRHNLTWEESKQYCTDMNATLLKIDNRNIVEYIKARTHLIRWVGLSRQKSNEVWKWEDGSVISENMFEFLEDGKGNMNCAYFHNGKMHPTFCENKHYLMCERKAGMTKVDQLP
Summary of the method: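 Biotinylated human podoplanin–rabbit Fc (50 nM) plus human CLEC-2 extracellular domain (Ser55–Pro229)–6xHis (250 nM), both expressed in HEK293T and purified, incubated with test compound (vehicle 0.1% v/v DMSO) 30 min at 4°C. Then 40 µg/mL streptavidin donor beads, 30 min at RT in the dark, then 40 µg/mL nickel acceptor beads, 60 min at RT in the dark. ALPHA signal read; false positives excluded by TruHits counter-screen; IC50 from concentration series.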

CLEC-2 = test: Immunoprecipitation of CLEC-2 and 4G10 western blot; format: cell-based, human; conditions: katacine 10 µM, rhodocytin 100 nM
Summary of the method: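 Platelets (4 × 10^8/mL, 9 µM eptifibatide) were stimulated 5 min at 37°C, stirring at 1,200 rpm, with test compound, rhodocytin or vehicle. Lysis was in NP-40 buffer with protease inhibitors and orthovanadate, pH 7.5. Lysates were precleared on Sepharose, then incubated 30 min with 2 µg anti-CLEC-2 antibody AYP1 and captured for 60 min. Immunoprecipitates were blotted with 4G10; signal was expressed as fold over vehicle.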

Syk Y525/526 = test: Phospho-specific immunoblot of platelet lysates, Syk; format: cell-based, human; conditions: katacine 10 µM, rhodocytin 100 nM; 5 min; 9 µM eptifibatide
FcR γ-chain = FcR γ-chain phosphorylation, western blot of whole cell lysate; format: cell-based, human; conditions: katacine 10 µM, CRP 3 µg/mL
mouse washed platelets = test: Mouse platelet aggregation; format: cell-based; conditions: katacine 10 µM; 2x10^8 platelets/mL
LAT Y200 = test: Phospho-specific immunoblot of platelet lysates, LAT; format: cell-based, human; conditions: katacine 10 µM, rhodocytin 100 nM; 5 min; 9 µM eptifibatide
mouse platelet lysates = test: Protein tyrosine phosphorylation in mouse platelet lysates; format: cell-based; conditions: katacine 10 µM; 4x10^8 platelets/mL

SMILES: CC(C)(C)n1nc(-c2ccc(Cl)cc2)c2c(N)ncnc21 [PP2, reference compound]
- effect on platelet aggregation induced by 10 µM katacine (washed human platelets): completely blocked

SMILES: Cc1cccc(Nc2nc(N[C@@H]3CCCC[C@@H]3N)ncc2C(N)=O)c1 [PRT-060318, reference compound]
- effect on platelet aggregation induced by 10 µM katacine (washed human platelets): completely blocked

- IC50 [1]: 1300 nM
SMILES: O=C(O)c1cc(O)c2c(c1)[C@H]([C@H]1c3cc(C(=O)O)cc(O)c3C(=O)c3c(O[C@@H]4O[C@H](CO)[C@@H](O)[C@H](O)[C@H]4O)cccc31)c1cccc(O[C@@H]3O[C@H](CO)[C@@H](O)[C@H](O)[C@H]3O)c1C2=O [sennoside A, Sennoside A]
- effect on platelet aggregation (washed human platelets; 10 and 30 µM, data not shown): no effect
- effect on the platelet aggregation response to rhodocytin (washed human platelets; 10 and 30 µM, rhodocytin 100 nM, data not shown): no effect

- IC50 [1]: 2700 nM
SMILES: Oc1cc(O)c2c(c1)O[C@H](c1cc(O)c(O)c(O)c1)[C@H](O)[C@H]2c1c(O)cc(O)c2c1O[C@H](c1cc(O)c(O)c(O)c1)[C@H](O)[C@H]2c1c(O)cc(O)c2c1O[C@H](c1cc(O)c(O)c(O)c1)[C@H](O)C2 [katacine, Katacine]
- increase in phosphorylation levels of CLEC-2 relative to vehicle (CLEC-2): 6.6 ± 4.6 fold
- platelet aggregation, concentration–response (washed human platelets; at 5 μM and below): no response
- platelet aggregation, concentration–response (washed human platelets; at 10 and 30 μM): maximal aggregation
- platelet aggregation (washed human platelets; katacine 10 µM, washed platelets 2 × 10^8/mL): 77.7 ± 9%
- increase in phosphorylation of Syk Y525/526 relative to vehicle (Syk Y525/526): 4.5 ± 0.9 fold
- phosphorylation of FcR γ-chain (FcR γ-chain): did not stimulate an increase
- platelet aggregation in mouse platelets (mouse washed platelets): did not observe platelet aggregation
- increase in phosphorylation of LAT Y200 relative to vehicle (LAT Y200): 18.8 ± 5.9 fold
- protein tyrosine phosphorylation in mouse platelets (mouse platelet lysates): did not observe
